Measurements reported in ChEMBL document CHEMBL4017525, “Lactam-Stapled Cell-Penetrating Peptides: Cell Uptake and Membrane Binding Properties” (J Med Chem, 2017).
Calls of active or inactive are those of the source. No cut-off for these calls is given here.

Assays:
[1] = Drug uptake in human HeLa cells at 2 uM after 4 hrs using fluorescein labeled compound by flow cytometric analysis; type: ADME, cell-based
In short: (§1)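 Adherent cells were exposed to fluorescein-labeled peptide at 2 μM for 4 h in serum-free medium. Trypan blue (0.4% end concentration) was added before flow cytometry to quench surface-bound fluorescence. Intracellular signal was normalized to carboxyfluorescein-labeled R9, as the mean ± SD of two independent experiments.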

HEK293 = assay: Cytotoxicity against HEK293 cells at 2 uM after 4 hrs using fluorescein labeled compound by flow cytometric analysis; type: cell-based; conditions: human, hek293, 4 h
Pseudomonas aeruginosa = assay: Antibacterial activity against Pseudomonas aeruginosa ATCC 27853 after 22 hrs by resazurin based broth dilution assay; type: functional; conditions: ATCC 27853, 22 h
In short: (§2)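 Standard broth dilution assay determining MIC against two Gram-negative and two Gram-positive strains. Values are the mean of two independent experiments.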

Lipid bilayer [2] = assay: Binding affinity to POPC lipid vesicles assessed as induction of membrane leakage at peptide to lipid ratio of 1:25 after 30 mins by spectroflurimetric analysis
In short: (§3)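 Large unilamellar vesicles (100 nm extrusion) of POPC or POPC/POPG (3/1, mol/mol) were loaded with ANTS dye and DPX quencher, and leakage was read by fluorescence dequenching. Lipid was 50 μM and peptide 2 μM (1:25), incubated 30 min at 30 °C. For lines 6 and 8, a −120 mV potential (negative inside) was set with valinomycin and outside K+ replaced by Na+.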

HeLa = assay: Cytotoxicity against human HeLa cells at 2 uM after 4 hrs using fluorescein labeled compound by flow cytometric analysis; type: cell-based
Enterococcus faecalis = assay: Antibacterial activity against Enterococcus faecalis ATCC 29212 after 22 hrs by resazurin based broth dilution assay; type: functional; conditions: ATCC 29212, 22 h; in short: as §2
Escherichia coli = assay: Antibacterial activity against Escherichia coli ATCC 25922 after 22 hrs by resazurin based broth dilution assay; type: functional; conditions: ATCC 25922, 22 h; in short: as §2
[3] = Drug uptake in HEK293 cells at 2 uM after 4 hrs using fluorescein labeled compound by flow cytometric analysis; type: ADME, cell-based; conditions: human, hek293, 4 h; in short: as §1
Staphylococcus aureus = assay: Antibacterial activity against Staphylococcus aureus ATCC 25923 after 22 hrs by resazurin based broth dilution assay; type: functional; conditions: ATCC 25923, 22 h; in short: as §2
Lipid bilayer [4] = assay: Binding affinity to POPC lipid vesicles assessed as induction of membrane leakage at peptide to lipid ratio of 1:25 at transmembrane potential of -120 mV after 30 mins by spectroflurimetric analysis; in short: as §3
Lipid bilayer [5] = assay: Binding affinity to POPC/POPG lipid vesicles assessed as induction of membrane leakage at peptide to lipid ratio of 1:25 at transmembrane potential of -120 mV after 30 mins by spectroflurimetric analysis; in short: as §3
Lipid bilayer [6] = assay: Binding affinity to POPC/POPG lipid vesicles assessed as induction of membrane leakage at peptide to lipid ratio of 1:25 after 30 mins by spectroflurimetric analysis; in short: as §3

Molecule | Drug uptake [1] | Activity (HEK293) | MIC (Pseudomonas aeruginosa) [µg/mL] | Activity (Lipid bilayer [2]) [%] | Activity (HeLa) | MIC (Enterococcus faecalis) [µg/mL] | MIC (Escherichia coli) [µg/mL] | Drug uptake [3] | MIC (Staphylococcus aureus) [µg/mL] | Activity (Lipid bilayer [4]) [%] | Activity (Lipid bilayer [5]) | Activity (Lipid bilayer [6])
H-QQRKRKIWSILAPLGTTLVKLVAGIG-NH2 | Active | Non-Toxic | 64 | 100 | Non-Toxic | 32 | 32 | Active | 32 | 100 | – | –
H-KLALKALKALKAALKLA-NH2 | Active | Non-Toxic | 256 | – | Non-Toxic | 256 | 16 | Active | 16 | – | Active | Active
H-AAVLLPVLLAAP-NH2 | Active | Non-Toxic | > 256 | – | Non-Toxic | > 256 | > 256 | Active | > 256 | – | inactive | inactive
H-PLILLRLLRGQF-NH2 | Active | Non-Toxic | > 256 | – | Non-Toxic | 64 | 256 | Active | 16 | – | Active | Active
N=C(N)NCCC[C@H](NC(=O)[C@H](CCCNC(=N)N)NC(=O)[C@H](CCCNC(=N)N)NC(=O)[C@H](CCCNC(=N)N)NC(=O)[C@H](CCCNC(=N)N)NC(=O)[C@H](CCCNC(=N)N)NC(=O)[C@H](CCCNC(=N)N)NC(=O)[C@H](CCCNC(=N)N)NC(=O)[C@@H](N)CCCNC(=N)N)C(=O)O | Active | – | – | – | – | – | – | Active | – | – | – | –
